Compound activity (PubChem)
Mot1-301 SUMO = inhibitors of SUMOylation pathway: yeast Mot1-301 growth rescue | S. cerevisiae Mot1-301 growth rescue, ATP luminescence, 38.5C; percent above DMSO median, 100 means doubled | AID 2716 | growth rescue, % at 18.8 µM | actives 1% (n = 320,000);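 active = every valid replicate shows activation above 250% relative to neutral control wells; inactive = the rest, any valid replicate at or below 250%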;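 also: OY570 slx delta 5 strain wells were the positive control but not used for scaling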
VIM-2 inhibitor = inhibitors of Pseudomonas aeruginosa VIM-2 metallo-beta-lactamase; actives 0.89% (n = 290,000); inhibition, % at 5.6 µM; purified VIM-2, nitrocefin hydrolysis, epi-absorbance fluorescence;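 active = inhibition above the mean of all tested compounds plus 3 SD, cutoff set per screening run, cut at about 7.5% in these data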;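 also: red hydrolysis product quenches plate fluorescence so inhibitors raise well fluorescence; 0% = enzyme with DMSO and 100% = DMSO without enzyme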
NALP1 yeast inh = inhibitors of NALP1 inflammasome in yeast | S. cerevisiae NALP1/ASC/caspase-1 growth, X-gal OD620, 72 h | inhibition, % at 10 µM | actives 0.61% (n = 280,000) | AID 2071; in the data active = inhibition mostly above about 24%, no sharp cut-off; inactive = mostly below about 32%
NALP3 yeast inh = NALP3 inhibition in yeast; Yeast reconstituted NLRP3/ASC/caspase-1, beta-gal luminescence, 24 h; inhibition, % at 10 µM; actives 0.39% (n = 330,000);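 active = inhibition of 50% or more; inactive = inhibition below 50%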;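 also: plate controls were induced DMSO wells for no effect and uninduced yeast grown without galactose for full effect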
PolyA inh = inhibitors of polyadenylation in S. cerevisiae; S. cerevisiae SKY197-pL101 polyadenylation reporter, beta-gal luminescence; efflux-impaired pdr1/pdr3 knockout yeast; score 100 = 6 SD above DMSO; activity score, % at 12 µM; actives 0.02% (n = 300,000);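 active = lowest replicate activity score at least 50, where 100 means six control SD above control mean; inconclusive = lowest score under 50 but half or more replicates reach 50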;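 also: yeast exposed to compound for 9 h at 30 °C; higher score means more reporter readthrough which indicates perturbed polyadenylation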
IMP-1 inhibitor = blocks Pseudomonas aeruginosa IMP-1 metallo-beta-lactamase. purified IMP-1, nitrocefin hydrolysis, epi-absorbance fluorescence. inhibition, % at 5.6 µM. actives 0.45% (n = 290,000). AID 1556;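 active = inhibition above the mean plus 3 SD of all compounds in the same screening run, cut at about 4.5% in these data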;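 also: 0% = IMP-1 with DMSO and 100% = DMSO wells lacking enzyme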
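system = purified recombinant IMP-1 beta-lactamase | amount = 0.2 nM IMP-1, as dispensed | medium = HEPES buffer pH 7.1 with ZnSO4 and Brij 35 | times = 25 °C, 15 min preincubation, 25 min reaction | detection = plate fluorescence quenching by hydrolysis product, ex 480/em 530 nm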
The depositor's hits bear a star; i = inactive; ? = inconclusive; nt = not tested or not shown; + = active, no number. Rows were chosen to be rich in hits. Some 2.9% of all compounds tested hit in one or more screens of this group.

SMILES	Mot1-301 SUMO	VIM-2 inhibitor	NALP1 yeast inh	NALP3 yeast inh	PolyA inh	IMP-1 inhibitor
Cc1cccn2c(=O)c3cc(C(=O)NCCN4CCOCC4)c(=N)n(CCN4CCOCC4)c3nc12	143	11*	3	14	-5	0
COCC(C)n1c(SCC(=O)NNC(=O)c2ccc(F)cc2)nc2ccccc2c1=O (stereo not drawn)	346*	-2	8	-5	12	-3
CCOC(=O)c1ccc(N2CCCCC2)c(NS(=O)(=O)c2ccc(C)cc2)c1	-12	-1	-5	14	-9	-2
Cc1c(C)c2cc(Cl)c(O)c(CN3CCN(C)CC3)c2oc1=O	-2	4	14	-11	-2	6.2*
O=C(NCc1ccc2[nH]c3c(c2c1)CCCC3)c1ccc(S(=O)(=O)N2CCCC2)cc1	-8	12*	27	21	13	0
CCOc1ccc(CSC2=NCCN2)cc1[N+](=O)[O-]	i	0	36	26	-10	-2
Clc1ccc(C(Cn2ccnc2)OCc2c(Cl)cccc2Cl)c(Cl)c1 (stereo not drawn)	346*	nt	nt	34	nt	nt
CC(=O)n1c2ccccc2c2nc3ccccc3nc21	9	4	30*	25	1	2
O=P(O)(O)c1ccccc1OCCOCCOc1ccccc1P(=O)(O)O	702	23*	10	7	nt	-3
COc1ccc(CCNS(=O)(=O)CCNC(=O)c2ccc(OC)cc2)cc1	1	nt	nt	23	7	nt
CC(=O)Nc1ccc(Cc2nc3c([nH]2)c(=O)n(C)c(=O)n3C)cc1	24	0	13	0	-12	12*
CCOc1ccccc1N1CN(CC)CNC1=S	355*	1	4	4	-8	0
Cc1c(CN2CCC(CO)(CCOc3ccccc3)CC2)c(=O)n(-c2ccccc2)n1C	-20	-3	26*	7	3	-3
COc1ccc(NC(=O)c2cc3cccc(OC)c3oc2=Nc2ccc(C(=O)O)cc2)cc1OC	nt	0	28*	nt	-9	-1
COc1ccc(-c2nc(C#N)c(N3CCN(C(=O)c4ccco4)CC3)o2)cc1OC	3	0	-8	22	26	7.7*
O=c1[nH]nc(Sc2ncnc3sccc23)n1CCc1ccccc1	92	9.7*	8	8	-3	-4
c1ccc2[nH]c(CSc3ncnc4c3oc3ccccc34)nc2c1	30	-1	4	17	-18	-7
COc1ccc(OC)c(S(=O)(=O)Nc2ccc(O)c3ccccc23)c1	-14	4	104*	12	16	0
Cc1cnc(C(=O)N2CCN(S(=O)(=O)c3cccc(Br)c3)CC2)cn1	40	nt	nt	13	nt	nt
O=C(NCc1ccncc1)C1CCN(S(=O)(=O)c2ccc(Cl)c(C(F)(F)F)c2)CC1	nt	nt	nt	4	nt	nt
C=CCn1cc(/C=N/NC(=O)COc2cccc3cccnc23)c2ccccc21	-1	9.3*	29	24	-4	2
COc1cccc(NC(=O)COC(=O)c2sccc2C)c1	24	nt	nt	45	nt	nt
CCOc1cccc(-c2nnc3sc(C4CCCCC4)nn23)c1	-19	0	-15	-20	-4	-1
O=C(Nc1ncccc1O)c1cccc(S(=O)(=O)N2CCc3ccccc32)c1	nt	-4	34*	6	-10	0
CCCCOc1ccc(C2CC(=O)NC2=O)cc1 (stereo not drawn)	5	-4	25	17	-8	-2
SMILES	Mot1-301 SUMO	VIM-2 inhibitor	NALP1 yeast inh	NALP3 yeast inh	PolyA inh	IMP-1 inhibitor
O=C1N/C(=N/O)S/C1=C/c1cccc([N+](=O)[O-])c1	-11	-3	3	7	2	-4
CCOc1cc(/C=C2\CCCc3c2nc2ccccc2c3C(=O)O)ccc1OC	-4	3	7	26	5	6.9*
O=C(COc1ccc(Br)cc1Br)NC1CCS(=O)(=O)C1 (stereo not drawn)	15	nt	nt	18	23	nt
COC(=O)c1ccncc1C(=O)Nc1ccc(OC)cc1	-4	-1	10	6	-5	-1
COCCn1c(SCC(=O)NNC(=O)c2ccccc2)nc2ccccc2c1=O	-16	-3	21	-3	-5	-4
COc1ccc(CNC(=O)CNC(=O)CNS(=O)(=O)c2ccc(C)c(C)c2)cc1	166	0	9	4	19	-1
CCCN(CC(=O)Nc1ccccc1C)CC(=O)Nc1ccc(Br)cc1F	0	-1	30	1	12	-1
Cc1nn(-c2ccccn2)c2c1C(=O)C(Br)CC2 (stereo not drawn)	nt	2	14	nt	nt	-3
Cc1ccc(C(C[N+](=O)[O-])n2nc(C)cc2C)cc1 (stereo not drawn)	624*	2	11	32	-10	0
Cc1occc1C(=O)N(Cc1nc(-c2ccccc2)no1)C(C)C	2	-1	19	7	8	-2
CN1CCN(c2ccc(C(=O)c3ccccc3)cc2[N+](=O)[O-])CC1	-4	8.3*	38	18	16	-2
O=C(N/N=C/c1ccc(Cl)cc1)c1ccc2c(c1)OCO2	5	0	28	23	11	17*
Cc1cc(Cl)c(OCCOCCN2CCN(C)CC2)c(Br)c1	-21	0	21	18	8	0
Cc1c(Cc2ccccc2)c(=O)oc2c(CN(C)C)c(O)c(Cl)cc12	27	-2	8	7	-15	4.7*
O=[N+]([O-])c1ccc(Nc2ccccn2)c([N+](=O)[O-])c1	14	-5	26*	30	-6	-5
COc1ccc2oc(C(=O)c3ccccc3)c(NC(=O)CN3CCN(C)CC3)c2c1	729	9.2*	18	nt	4	-2
COc1ccc(CCNC(=O)CCSCc2ccccc2F)cc1OC	263*	0	-1	11	-18	0
CCC(=O)c1cn(/C(=C\C(=O)OC(C)(C)C)CCC(OC)OC)cc1CC	8	nt	nt	9	5	nt
CCCCc1cc(=O)oc2cc(C)cc(OCC(=O)NCCN3CCOCC3)c12	74	2	18	10	-6	-1
CCn1cc(C(=O)O)c(=O)c2cc(S(=O)(=O)N(C)C)ccc21	0	8.7*	1	22	3	-2
CCC(=O)Nc1ccc(N2CCN(Cc3ccccc3)CC2)cc1	24	0	9	10	-16	-1
COc1ccc(C(=O)Nc2nc3ccccc3[nH]2)cc1OC	1	-3	2	9	5	-1
CCCCc1nc(Cl)c(CO)n1Cc1ccc(-c2ccccc2-c2nn[nH]n2)cc1	14	-2	-2	7	-6	-4
